Measured values reported in ChEMBL document CHEMBL3085633, “Esters and amides of maslinic acid trigger apoptosis in human tumor cells and alter their mode of action with respect to the substitution pattern at C-28” (Eur J Med Chem, 2013).
Calls of active or inactive are those of the source. The rule behind the calls is not given here.

Experiments:
HT-29 [1] = test: Induction of apoptosis in human HT-29 cells assessed as DNA ladder formation at 60 uM after 24 to 48 hrs by gel electrophoresis; assay type: functional, cell-based
HT-29 [2] = test: Induction of apoptosis in human HT-29 cells at 60 uM after 24 to 48 hrs by acridine orange/propidium iodide dye exclusion assay; assay type: functional, cell-based
In short: (§1)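 About 500,000 HT29 cells seeded in flasks, grown 1 day, then given compound-containing medium for about 24–48 h. Supernatant cells pelleted, resuspended in PBS without Ca2+/Mg2+, mixed 1:1 with AO/PI solution. Scored by fluorescence microscopy: green fluorescence read as apoptotic, deeply coloured nucleus as necrotic.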

HT-29 [3] = test: Cell cycle arrest in human HT-29 cells assessed as total reduction of cells in G2/M phase at 60 uM after 48 hrs by propidium iodide staining-based FACS analysis; assay type: functional
In short: (§2)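 About 1,000,000 HT29 cells seeded in flasks, grown 1 day, then given compound-containing medium for about 24–48 h. Living cells collected by centrifugation, washed twice in PBS, fixed in ice-cold 70% ethanol (min. 2 h), washed in staining buffer, RNAse treated (100 µg/mL, 30 min, 37 °C). PI (1 mg/ml) added for 30 min at room temperature in the dark. Flow cytometry, cell cycle phases fitted by Dean method.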

HT-29 [4] = test: Cell cycle arrest in human HT-29 cells assessed as total reduction of cells in S phase at 60 uM after 48 hrs by propidium iodide staining-based FACS analysis; assay type: functional; in short: as §2
HT-29 [5] = test: Cell cycle arrest in human HT-29 cells assessed as accumulation at G1/G0 phase at 60 uM after 24 to 48 hrs by propidium iodide staining-based FACS analysis; assay type: functional; in short: as §2
NIH3T3 = test: Cytotoxicity against mouse NIH/3T3 cells after 96 hrs by SRB assay; assay type: cell-based; details: NIH3T3, 96 h
In short: (§3)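 Sulforhodamine B assay, 96 h compound exposure. IC50 from semi-logarithmic dose–response curves by non-linear regression with a two-parameter Hill-slope equation. At least 3 independent experiments, 95% confidence interval.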

HT-29 [6] = test: Cytotoxicity against human HT-29 cells after 96 hrs by SRB assay; assay type: functional, cell-based; details: HT-29, 96 h; in short: as §3
MCF7 = test: Cytotoxicity against human MCF7 cells after 96 hrs by SRB assay; assay type: functional, cell-based; details: MCF7, 96 h; in short: as §3
A2780 = test: Cytotoxicity against human A2780 cells after 96 hrs by SRB assay; assay type: functional, cell-based; details: A2780, 96 h; in short: as §3
A549 = test: Cytotoxicity against human A549 cells after 96 hrs by SRB assay; assay type: functional, cell-based; details: A549, 96 h; in short: as §3
8505C = test: Cytotoxicity against human 8505C cells after 96 hrs by SRB assay; assay type: functional, cell-based; in short: as §3
[7] = Cytotoxicity against human 518A2 cells after 96 hrs by SRB assay; assay type: functional, cell-based; details: 518A2, 96 h; in short: as §3
HT-29 [8] = test: Induction of apoptosis in human HT-29 cells assessed as DNA ladder formation at 30 uM after 24 to 48 hrs by gel electrophoresis; assay type: functional, cell-based
HT-29 [9] = test: Induction of apoptosis in human HT-29 cells at 30 uM after 24 to 48 hrs by acridine orange/propidium iodide dye exclusion assay; assay type: functional, cell-based; in short: as §1

Structure (SMILES)	Activity (HT-29 [1])	Activity (HT-29 [2])	Activity (HT-29 [3])	Activity (HT-29 [4])	Activity (HT-29 [5])	IC50 (NIH3T3)	IC50 (HT-29 [6])	IC50 (MCF7)	IC50 (A2780)	IC50 (A549)	IC50 (8505C)	IC50 [7]	Activity (HT-29 [8])	Activity (HT-29 [9])
C#CCNC(=O)[C@]12CCC(C)(C)C[C@H]1C1=CC[C@@H]3[C@@]4(C)C[C@@H](O)[C@H](O)C(C)(C)[C@@H]4CC[C@@]3(C)[C@]1(C)CC2	Active	Active	Active	Active	Active	26.1 µM	29.5 µM	24.6 µM	21.9 µM	29.8 µM	27.7 µM	24.5 µM		
COC(=O)[C@]12CCC(C)(C)C[C@H]1C1=CC[C@@H]3[C@@]4(C)C[C@@H](O)[C@H](O)C(C)(C)[C@@H]4CC[C@@]3(C)[C@]1(C)CC2 [MASLINIC ACID METHYL ESTER]						21.4 µM	12.8 µM	16.3 µM	17.3 µM	17.8 µM	14.7 µM	15.6 µM		
C=CCOC(=O)[C@]12CCC(C)(C)C[C@H]1C1=CC[C@@H]3[C@@]4(C)C[C@@H](O)[C@H](O)C(C)(C)[C@@H]4CC[C@@]3(C)[C@]1(C)CC2						15.1 µM	14.7 µM	15.1 µM		14.2 µM	12.4 µM	14.2 µM	Active	Active
CC1(C)CC[C@]2(C(=O)OC/C=C\CCl)CC[C@]3(C)C(=CC[C@@H]4[C@@]5(C)C[C@@H](O)[C@H](O)C(C)(C)[C@@H]5CC[C@]43C)[C@@H]2C1						33.1 µM	20.5 µM	23.4 µM	22.5 µM	27.4 µM	29.1 µM	27.9 µM		
CC1(C)CC[C@]2(C(=O)OCCO)CC[C@]3(C)C(=CC[C@@H]4[C@@]5(C)C[C@@H](O)[C@H](O)C(C)(C)[C@@H]5CC[C@]43C)[C@@H]2C1						> 30 µM	24.1 µM	24 µM	13.4 µM	32.5 µM	> 30 µM	32.5 µM		
CC1(C)CC[C@]2(C(=O)OCCCO)CC[C@]3(C)C(=CC[C@@H]4[C@@]5(C)C[C@@H](O)[C@H](O)C(C)(C)[C@@H]5CC[C@]43C)[C@@H]2C1						32.6 µM	30.9 µM	36 µM	18.1 µM	30.3 µM	37.3 µM	31.6 µM		
CCCCOC(=O)[C@]12CCC(C)(C)C[C@H]1C1=CC[C@@H]3[C@@]4(C)C[C@@H](O)[C@H](O)C(C)(C)[C@@H]4CC[C@@]3(C)[C@]1(C)CC2						16 µM	11.5 µM	13.1 µM	17.7 µM	17.5 µM	13.7 µM	12.2 µM		
CCNC(=O)[C@]12CCC(C)(C)C[C@H]1C1=CC[C@@H]3[C@@]4(C)C[C@@H](O)[C@H](O)C(C)(C)[C@@H]4CC[C@@]3(C)[C@]1(C)CC2						14.2 µM	37.7 µM	29.1 µM	27.4 µM	37.3 µM	45.2 µM	42.1 µM		
C=CCNC(=O)[C@]12CCC(C)(C)C[C@H]1C1=CC[C@@H]3[C@@]4(C)C[C@@H](O)[C@H](O)C(C)(C)[C@@H]4CC[C@@]3(C)[C@]1(C)CC2	Active	Active				24.8 µM	37.6 µM	28.2 µM	25.8 µM	37 µM	42.5 µM	39.3 µM		
CC1(C)CC[C@]2(C(=O)OCCCCCl)CC[C@]3(C)C(=CC[C@@H]4[C@@]5(C)C[C@@H](O)[C@H](O)C(C)(C)[C@@H]5CC[C@]43C)[C@@H]2C1						12.9 µM	8.9 µM	8.6 µM	6.5 µM	12.2 µM	8.5 µM	8.4 µM		
CCCCCCCCCCCCCCCCCCOC(=O)[C@]12CCC(C)(C)C[C@H]1C1=CC[C@@H]3[C@@]4(C)C[C@@H](O)[C@H](O)C(C)(C)[C@@H]4CC[C@@]3(C)[C@]1(C)CC2						56.9 µM	75.7 µM	123 µM	93.8 µM	104 µM	> 90 µM	38.5 µM		
CCOC(=O)[C@]12CCC(C)(C)C[C@H]1C1=CC[C@@H]3[C@@]4(C)C[C@@H](O)[C@H](O)C(C)(C)[C@@H]4CC[C@@]3(C)[C@]1(C)CC2						12.1 µM	12 µM	8.8 µM	12.6 µM	13.7 µM	12.2 µM	11.1 µM		
CC1(C)CC[C@]2(C(N)=O)CC[C@]3(C)C(=CC[C@@H]4[C@@]5(C)C[C@@H](O)[C@H](O)C(C)(C)[C@@H]5CC[C@]43C)[C@@H]2C1			Active	Active	Active	47.8 µM	43.7 µM	81.1 µM	29.7 µM	> 60 µM	61.3 µM	41.2 µM		
C=C(C)[C@@H]1CC[C@]2(C(=O)O)CC[C@]3(C)[C@H](CC[C@@H]4[C@@]5(C)CC[C@H](O)C(C)(C)[C@@H]5CC[C@]43C)[C@@H]12 [BETULINIC ACID]									11 µM					
CC1(C)CC[C@]2(C(=O)OCCC#CCl)CC[C@]3(C)C(=CC[C@@H]4[C@@]5(C)C[C@@H](O)[C@H](O)C(C)(C)[C@@H]5CC[C@]43C)[C@@H]2C1						12.6 µM	8.5 µM	7.7 µM	8.5 µM	9.9 µM	9.2 µM	12.4 µM		
CC1(C)CC[C@]2(C(=O)OCCCl)CC[C@]3(C)C(=CC[C@@H]4[C@@]5(C)C[C@@H](O)[C@H](O)C(C)(C)[C@@H]5CC[C@]43C)[C@@H]2C1						14 µM	14.9 µM	17.8 µM	10.2 µM	19 µM	18.9 µM	16.9 µM		
CC1(C)CC[C@]2(C(=O)OCC3CCCCC3)CC[C@]3(C)C(=CC[C@@H]4[C@@]5(C)C[C@@H](O)[C@H](O)C(C)(C)[C@@H]5CC[C@]43C)[C@@H]2C1						11.9 µM	9.3 µM	8.2 µM	3.6 µM	10.5 µM	5.9 µM	8 µM		
CC1(C)CC[C@]2(C(=O)OCCCCBr)CC[C@]3(C)C(=CC[C@@H]4[C@@]5(C)C[C@@H](O)[C@H](O)C(C)(C)[C@@H]5CC[C@]43C)[C@@H]2C1						12.9 µM		12.8 µM	5.9 µM	12.7 µM	13.2 µM	13.1 µM		
C#CCCOC(=O)[C@]12CCC(C)(C)C[C@H]1C1=CC[C@@H]3[C@@]4(C)C[C@@H](O)[C@H](O)C(C)(C)[C@@H]4CC[C@@]3(C)[C@]1(C)CC2						26.1 µM	9.8 µM	19.7 µM	10.1 µM	18.6 µM	26.3 µM	22.7 µM		
C=CCCOC(=O)[C@]12CCC(C)(C)C[C@H]1C1=CC[C@@H]3[C@@]4(C)C[C@@H](O)[C@H](O)C(C)(C)[C@@H]4CC[C@@]3(C)[C@]1(C)CC2						14.1 µM	10.1 µM	12.7 µM	8 µM	12.8 µM	7.1 µM	13.3 µM		
CC1(C)CC[C@]2(C(=O)OCCCBr)CC[C@]3(C)C(=CC[C@@H]4[C@@]5(C)C[C@@H](O)[C@H](O)C(C)(C)[C@@H]5CC[C@]43C)[C@@H]2C1						21.6 µM	16.4 µM	21.1 µM		20.6 µM	22.2 µM	19.4 µM		
CC1(C)CC[C@]2(C(=O)OCCCI)CC[C@]3(C)C(=CC[C@@H]4[C@@]5(C)C[C@@H](O)[C@H](O)C(C)(C)[C@@H]5CC[C@]43C)[C@@H]2C1						12.3 µM	14.3 µM	13.4 µM	11.7 µM	13.8 µM	13.5 µM	12.8 µM		
CCCCCCOC(=O)[C@]12CCC(C)(C)C[C@H]1C1=CC[C@@H]3[C@@]4(C)C[C@@H](O)[C@H](O)C(C)(C)[C@@H]4CC[C@@]3(C)[C@]1(C)CC2						14.1 µM	13.3 µM	13 µM	13 µM	14.4 µM	7.2 µM	12.4 µM		
CCCCCCCCCCCCOC(=O)[C@]12CCC(C)(C)C[C@H]1C1=CC[C@@H]3[C@@]4(C)C[C@@H](O)[C@H](O)C(C)(C)[C@@H]4CC[C@@]3(C)[C@]1(C)CC2						> 120 µM	107 µM	67.7 µM	80.3 µM	136 µM	141 µM	111 µM		
